{"data": "Measurements gathered from unrelated publications", "target": "Death-associated protein kinase 3 (DAPK3, Homo sapiens, UniProt O43293)", "note": "Each line is one published result; the experiments were not run side by side."}
{"SMILES": "C#Cc1cccc(Nc2ncnc3cc(OCCOC)c(OCCOC)cc23)c1", "test": "cell-free assay", "conditions": "0.5 µM", "quantity": "remaining signal", "result": "95.4%"}
{"SMILES": "CCN(CC)c1ccc(C2=NNC(=O)CC2C)cc1[N+](=O)[O-] (centres unmarked)", "test": "enzyme activity, inhibitor", "conditions": "10 µM", "quantity": "remaining activity", "result": "100%"}
{"SMILES": "CC(C)(C)c1nc2c(s1)c1nc(N)ncc1c1ccc(NS(=O)(=O)c3c(F)cccc3F)c(F)c12", "test": "enzyme activity, inhibitor, radiometric", "conditions": "1 µM", "quantity": "remaining activity", "result": "58%"}
{"SMILES": "O=c1nc(-c2ccccn2)sc2ccccc12", "test": "binding, competition with immobilised ligand", "conditions": "1 µM", "quantity": "remaining binding", "result": "91%"}
{"SMILES": "COc1cc2ncnc(Nc3ccc(Oc4ccccc4)c(C)c3C)c2cc1OC", "test": "enzyme activity, inhibitor", "conditions": "1 µM", "quantity": "inhibition", "result": "1%"}
{"SMILES": "Cc1sc(C(=O)NC2COC2)cc1-n1cc(NC(=O)Nc2c(F)cccc2Cl)cn1", "test": "enzyme activity, inhibitor", "conditions": "10 µM", "quantity": "remaining activity", "result": "101%"}
{"SMILES": "CN([C@@H]1CCc2c(CC(=O)O)c3ccccc3n2C1)S(=O)(=O)c1ccc(F)cc1", "test": "cell-free assay, competition with immobilised ligand", "conditions": "1 µM", "quantity": "remaining binding", "result": "87%"}
{"SMILES": "CCCS(=O)(=O)Nc1ccc(F)c(C(=O)c2c[nH]c3ncc(-c4ccc(Cl)cc4)cc23)c1F", "test": "enzyme activity, inhibitor", "conditions": "1 µM", "quantity": "inhibition", "result": "< 10%"}
{"SMILES": "O=C1Nc2ccc(Cl)cc2C1=Cc1cc(Cl)c(O)c(Cl)c1", "test": "cell-free assay", "conditions": "0.5 µM", "quantity": "remaining signal", "result": "82.3%"}
{"SMILES": "Nc1ncnc2occ(-c3ccc(NC(=O)Nc4cc(C(F)(F)F)ccc4F)cc3)c12", "test": "cell-free assay, inhibitor", "conditions": "20 µM", "quantity": "remaining signal", "result": "7.9%"}
{"SMILES": "C[C@H](c1cccc(C#N)c1)n1cc(Cl)cc(C(N)=O)c1=N", "test": "cell-free assay, competition with immobilised ligand", "conditions": "1 µM", "quantity": "remaining binding", "result": "100%"}
{"SMILES": "COc1cc2ncnc(Nc3ccc(F)c(Cl)c3)c2cc1OCCCN1CCOCC1", "test": "cell-free assay", "conditions": "0.5 µM", "quantity": "remaining signal", "result": "95.7%"}
{"SMILES": "C[C@H](c1ccc(F)cc1)N(Cc1cccc(C(=O)O)c1)C(=O)c1cnc2ccccc2c1", "test": "cell-free assay, competition with immobilised ligand", "conditions": "1 µM", "quantity": "remaining binding", "result": "100%"}
{"SMILES": "Cc1ccc(Nc2nccc(N(C)c3ccc4c(C)n(C)nc4c3)n2)cc1S(N)(=O)=O", "test": "enzyme activity, inhibitor", "conditions": "0.3 µM", "quantity": "inhibition", "result": "-7%"}
{"SMILES": "CCCOc1ccc(OC)c(F)c1C(=O)c1ccc(C(=O)N[C@@H]2CNC[C@H]2NC(=O)c2ccc3[nH]ncc3c2)cc1", "test": "enzyme activity, inhibitor", "conditions": "10 µM", "quantity": "remaining activity", "result": "40%"}
{"SMILES": "Oc1cccc(-c2nc(N3CCOCC3)c3oc4ncccc4c3n2)c1", "test": "cell-free assay", "conditions": "0.5 µM", "quantity": "remaining signal", "result": "93.1%"}
{"SMILES": "Cc1nc(C2CCN(C(=O)c3ccc(OC(F)(F)F)cc3N)CC2)c2ncc(N3CCN(C)CC3)cc2n1", "test": "cell-free assay, competition with immobilised ligand", "conditions": "1 µM", "quantity": "remaining binding", "result": "100%"}
{"SMILES": "O=C1NC(=O)c2cc(Nc3ccc(F)cc3)c(Nc3ccc(F)cc3)cc21", "test": "cell-free assay", "conditions": "0.5 µM", "quantity": "remaining signal", "result": "101%"}
{"SMILES": "COc1cc(-c2cn(C3CCc4ccccc4N(CC(F)(F)F)C3=O)nn2)ccc1-n1ccc(C)n1 (centres unmarked)", "test": "cell-free assay, competition with immobilised ligand", "conditions": "1 µM", "quantity": "remaining binding", "result": "100%"}
{"SMILES": "CN1CC(Oc2cnc(C#N)cc2-c2ccn3nc(NC(=O)C4CC4)cc3c2)C1", "test": "enzyme activity, inhibitor", "conditions": "1 µM", "quantity": "inhibition", "result": "4%"}
{"SMILES": "Cc1cc(NC(=O)c2cccc3cc(-c4cccc5[nH]nc(N)c45)ccc23)ccc1F", "test": "enzyme activity, inhibitor", "conditions": "0.1 µM", "quantity": "activity vs control", "result": "105%"}
{"SMILES": "COc1cc(Cl)c(C(=O)N[C@@H](CN[C@H]2CC[C@@H](N)CC2)Cc2ccc(C#N)cc2)cc1-c1ccc(CN[C@H](C)c2ccc(C)cc2)o1", "test": "enzyme activity, inhibitor", "conditions": "1 µM", "quantity": "remaining activity", "result": "89%"}
{"SMILES": "COc1cc(-c2cc(-c3ccc(N4CCNCC4)cc3)cnc2C)cc(OC)c1OC", "test": "enzyme activity, inhibitor", "conditions": "1 µM", "quantity": "inhibition", "result": "2%"}
